Tests used:
[1] = test system: Plasmodium falciparum; test: Antimalarial activity against chloroquine-sensitive Plasmodium falciparum 3D7 by [3H]hypoxanthine uptake; type: functional, organism-based
[2] = test system: HL-60; test: Anticancer activity against human HL60 cells by MTT assay; type: functional, cell-based
Outline: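 HL-60 cells grown in RPMI-1640 with 10% v/v FBS and 1% v/v L-glutamine, 37 °C, 5% CO2, kept below 1 × 10⁶ cells/mL, passages 5–15. Seeded at 2.5 × 10⁴/well in triplicate and exposed for 72 h to […]. DMSO final below 0.5% v/v. Read by MTT (4 h) then SDS/DMF lysis (4 h), A570/590, as % of vehicle. IC50 taken from inhibition curves; experiments repeated at least three times.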

[3] = Therapeutic index, ratio of IC50 for human HL60 cells to IC50 for Plasmodium falciparum; type: cell-based, HL-60; conditions: read-out: TI
[4] = test system: Plasmodium falciparum; test: Antimalarial activity against chloroquine-resistant Plasmodium falciparum K1 by [3H]hypoxanthine uptake; type: functional, organism-based
[5] = test system: PBMC; test: Toxicity in PBMC at 250 uM; type: cell-based

| Compound | IC50 [1] [nM] | IC50 [2] [nM] | selectivity ratio [3] | IC50 [4] [nM] | Activity [5] |
| --- | --- | --- | --- | --- | --- |
| C[C@H]1[C@@H](CCNC(=O)NCC[C@H]2O[C@@H]3O[C@@]4(C)CC[C@H]5[C@H](C)CC[C@@H]([C@H]2C)[C@@]35OO4)O[C@@H]2O[C@@]3(C)CC[C@H]4[C@H](C)CC[C@@H]1[C@@]24OO3 | > 60 | > 100000 |  |  |  |
| C[C@H]1[C@@H](CCOC(=O)OCC[C@H]2O[C@@H]3O[C@@]4(C)CC[C@H]5[C@H](C)CC[C@@H]([C@H]2C)[C@@]35OO4)O[C@@H]2O[C@@]3(C)CC[C@H]4[C@H](C)CC[C@@H]1[C@@]24OO3 | 4.6 | > 100000 |  |  |  |
| COP(=O)(OCCC[C@H]1O[C@@H]2O[C@@]3(C)CC[C@H]4[C@H](C)CC[C@@H]([C@H]1C)[C@@]24OO3)OCCC[C@H]1O[C@@H]2O[C@@]3(C)CC[C@H]4[C@H](C)CC[C@@H]([C@H]1C)[C@@]24OO3 | 4.8 | 50 |  |  |  |
| C[C@H]1[C@@H](CCN2CCC(C3CCN(CC[C@H]4O[C@@H]5O[C@@]6(C)CC[C@H]7[C@H](C)CC[C@@H]([C@H]4C)[C@@]57OO6)CC3)CC2)O[C@@H]2O[C@@]3(C)CC[C@H]4[C@H](C)CC[C@@H]1[C@@]24OO3 | 0.46 | 400 |  |  |  |
| C[C@@H]1[C@@H](COP(=O)(OC[C@H]2O[C@@H]3O[C@@]4(C)CC[C@H]5[C@H](C)CC[C@@H]([C@@H]2C)[C@@]35OO4)Oc2ccccc2)O[C@@H]2O[C@@]3(C)CC[C@H]4[C@H](C)CC[C@@H]1[C@@]24OO3 | 6 | 1040 |  |  |  |
| C[C@H]1[C@@H](CCCOP(=O)(OCCC[C@H]2O[C@@H]3O[C@@]4(C)CC[C@H]5[C@H](C)CC[C@@H]([C@H]2C)[C@@]35OO4)Oc2ccccc2)O[C@@H]2O[C@@]3(C)CC[C@H]4[C@H](C)CC[C@@H]1[C@@]24OO3 | 0.21 | 250 |  |  |  |
| C[C@H]1[C@@H](CCNC(=O)C[C@H]2O[C@@H]3O[C@@]4(C)CC[C@H]5[C@H](C)CC[C@@H]([C@H]2C)[C@@]35OO4)O[C@@H]2O[C@@]3(C)CC[C@H]4[C@H](C)CC[C@@H]1[C@@]24OO3 | 0.03 | 100 |  |  |  |
| COP(=O)(OC[C@H]1O[C@@H]2O[C@@]3(C)CC[C@H]4[C@H](C)CC[C@@H]([C@@H]1C)[C@@]24OO3)OC[C@H]1O[C@@H]2O[C@@]3(C)CC[C@H]4[C@H](C)CC[C@@H]([C@@H]1C)[C@@]24OO3 | 4.8 | 770 |  |  |  |
| COP(=O)(OCC[C@H]1O[C@@H]2OC3(C)CC[C@H]4[C@H](C)CC[C@@H]([C@H]1C)[C@@]24OO3)OCC[C@H]1O[C@@H]2OC3(C)CC[C@H]4[C@H](C)CC[C@@H]([C@H]1C)[C@@]24OO3 (single isomer, unassigned) |  | 70 | > 500 | 0.2 | Non-toxic |
| C[C@H]1[C@@H](CCOP(=O)(OCC[C@H]2O[C@@H]3OC4(C)CC[C@H]5[C@H](C)CC[C@@H]([C@H]2C)[C@@]35OO4)Oc2ccccc2)O[C@@H]2OC3(C)CC[C@H]4[C@H](C)CC[C@@H]1[C@@]24OO3 (single isomer, unassigned) |  | 270 | > 500 | 0.5 | Non-toxic |
| CO[C@H]1O[C@@H]2O[C@@]3(C)CC[C@H]4[C@H](C)CC[C@@H]([C@H]1C)[C@@]24OO3 [ARTEMETHER] | 2.11 |  |  | 3.53 |  |
| C[C@@H]1CC[C@H]2[C@@H](C)C(=O)O[C@@H]3O[C@@]4(C)CC[C@@H]1[C@]32OO4 [ARTEMISININ] | 12.3 |  |  |  |  |
| C[C@H]1[C@@H](O)O[C@@H]2O[C@@]3(C)CC[C@H]4[C@H](C)CC[C@@H]1[C@@]24OO3 [ARTENIMOL] |  | 2410 |  |  |  |
| COc1cccc2c1C(=O)c1c(O)c3c(c(O)c1C2=O)C[C@@](O)(C(=O)CO)C[C@@H]3O[C@H]1C[C@H](N)[C@H](O)[C@H](C)O1 [DOXORUBICIN] |  | 18 |  |  |  |
